# Experimental data: PMC5034155 (Journal of medicinal chemistry, 2016)
# Assays:
# PB1(5) bromodomain = PB1(5) bromodomain (Homo sapiens, UniProt Q86U86); test: DSF thermal shift, PB1; assay type: binding; details: fragment screen against PB1(5); confirmed by ITC
# [1] = Chemical stability in cell media; assay type: physicochemical; details: after one week in cell media at 37°C
# [2] = system: C2C12 and C3H10T1/2 cells; test: MTT cell viability assay; assay type: cell-based; details: up to 50 μM dose, 72 hours
# [3] = system: clear cell renal cell carcinoma cell lines (786-O and Rcc4); test: ccRCC cell line proliferation; assay type: cell-based; details: 786-O (wild type PB1) and Rcc4 (PB1 downregulation)
# [4] = system: C3H10T1/2 mesenchymal cells; test: Adipocyte differentiation; assay type: cell-based; details: 20 μM
# SMARCA4 = SMARCA4 (Homo sapiens, UniProt P51532); test: SMARCA4 FRAP assay; assay type: cell-based
# In short: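 Run like the SMARCA2 FRAP: U2OS cells treated with the HDAC inhibitor SAHA to induce hyperacetylation, transfected with a GFP-tagged bromodomain construct, and exposed to test compound. Chromatin displacement is read as the fluorescence recovery half-time after photobleaching.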
# GFP-SMARCA2 in U2OS = GFP-SMARCA2 in U2OS (Homo sapiens, UniProt P51531); test: SMARCA2 FRAP assay; assay type: cell-based; details: U2OS treated with SAHA
# GFP-PB1 = GFP-PB1 (Homo sapiens, UniProt Q86U86); test: PB1 FRAP assay; assay type: cell-based; details: SAHA treated
# In short: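 GFP-tagged PB1 (wild type or N263A / N707F acetyl-lysine-site mutants) expressed by transfection in cells pretreated with SAHA (2.5 μM) to hyperacetylate chromatin. Test compound given at several doses. Read-out is the half-time (t½) of fluorescence recovery after photobleaching, averaged from individual recovery curves of at least 20 cells per group with SEM. p-values are relative to wild type with SAHA.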
# [5] = system: non-family VIII bromodomains; test: BROMOscan profiling from DiscoveRx; assay type: binding
# [6] = system: non-family VIII bromodomains; test: Tm shift panel of 40 bromodomain proteins; assay type: binding
# Family VIII bromodomains = test: Isothermal Titration Calorimetry, Family VIII bromodomains; assay type: binding
# Chain of SMARCA4 (P51532 whole entry): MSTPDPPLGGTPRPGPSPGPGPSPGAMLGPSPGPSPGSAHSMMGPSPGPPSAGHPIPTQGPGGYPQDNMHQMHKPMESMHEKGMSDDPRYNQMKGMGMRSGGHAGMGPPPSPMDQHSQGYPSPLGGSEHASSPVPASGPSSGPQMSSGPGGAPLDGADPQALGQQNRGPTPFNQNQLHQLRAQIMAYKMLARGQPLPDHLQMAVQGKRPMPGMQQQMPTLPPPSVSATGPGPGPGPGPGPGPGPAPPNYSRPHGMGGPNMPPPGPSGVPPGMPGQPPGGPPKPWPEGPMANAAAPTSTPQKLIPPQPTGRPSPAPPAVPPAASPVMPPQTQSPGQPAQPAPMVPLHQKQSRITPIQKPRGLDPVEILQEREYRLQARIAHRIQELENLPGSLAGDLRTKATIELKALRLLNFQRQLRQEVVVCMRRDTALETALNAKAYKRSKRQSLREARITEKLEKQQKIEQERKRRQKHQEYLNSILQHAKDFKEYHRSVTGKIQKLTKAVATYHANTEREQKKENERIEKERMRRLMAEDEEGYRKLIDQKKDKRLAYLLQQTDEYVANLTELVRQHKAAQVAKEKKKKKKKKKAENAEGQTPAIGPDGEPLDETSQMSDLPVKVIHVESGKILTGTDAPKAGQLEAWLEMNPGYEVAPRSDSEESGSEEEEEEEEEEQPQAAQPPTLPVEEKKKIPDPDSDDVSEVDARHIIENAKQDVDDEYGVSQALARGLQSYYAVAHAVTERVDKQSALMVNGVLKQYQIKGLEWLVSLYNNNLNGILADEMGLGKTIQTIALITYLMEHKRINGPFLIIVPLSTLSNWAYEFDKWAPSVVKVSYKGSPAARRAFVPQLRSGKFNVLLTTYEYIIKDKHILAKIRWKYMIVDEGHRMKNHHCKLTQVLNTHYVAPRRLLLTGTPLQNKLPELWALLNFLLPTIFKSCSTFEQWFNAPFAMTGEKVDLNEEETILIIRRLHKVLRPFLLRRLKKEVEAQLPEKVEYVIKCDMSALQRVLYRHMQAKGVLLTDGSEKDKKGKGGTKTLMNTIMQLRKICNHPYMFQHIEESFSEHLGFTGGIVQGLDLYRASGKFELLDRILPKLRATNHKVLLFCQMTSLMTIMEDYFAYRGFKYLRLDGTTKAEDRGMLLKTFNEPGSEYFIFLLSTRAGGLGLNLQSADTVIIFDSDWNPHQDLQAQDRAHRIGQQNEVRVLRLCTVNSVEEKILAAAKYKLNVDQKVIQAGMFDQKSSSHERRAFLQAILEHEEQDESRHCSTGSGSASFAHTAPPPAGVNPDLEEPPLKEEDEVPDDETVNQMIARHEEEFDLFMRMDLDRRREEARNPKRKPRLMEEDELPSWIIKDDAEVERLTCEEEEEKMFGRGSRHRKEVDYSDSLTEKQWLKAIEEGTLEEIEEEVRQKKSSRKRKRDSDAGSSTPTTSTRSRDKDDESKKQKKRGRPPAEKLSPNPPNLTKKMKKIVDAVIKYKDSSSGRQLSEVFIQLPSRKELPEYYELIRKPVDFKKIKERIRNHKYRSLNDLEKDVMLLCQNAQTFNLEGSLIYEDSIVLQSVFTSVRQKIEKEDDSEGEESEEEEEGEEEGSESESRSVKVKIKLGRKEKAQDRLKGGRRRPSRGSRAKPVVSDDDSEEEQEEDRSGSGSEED
# Chain of GFP-PB1 (Q86U86 whole entry): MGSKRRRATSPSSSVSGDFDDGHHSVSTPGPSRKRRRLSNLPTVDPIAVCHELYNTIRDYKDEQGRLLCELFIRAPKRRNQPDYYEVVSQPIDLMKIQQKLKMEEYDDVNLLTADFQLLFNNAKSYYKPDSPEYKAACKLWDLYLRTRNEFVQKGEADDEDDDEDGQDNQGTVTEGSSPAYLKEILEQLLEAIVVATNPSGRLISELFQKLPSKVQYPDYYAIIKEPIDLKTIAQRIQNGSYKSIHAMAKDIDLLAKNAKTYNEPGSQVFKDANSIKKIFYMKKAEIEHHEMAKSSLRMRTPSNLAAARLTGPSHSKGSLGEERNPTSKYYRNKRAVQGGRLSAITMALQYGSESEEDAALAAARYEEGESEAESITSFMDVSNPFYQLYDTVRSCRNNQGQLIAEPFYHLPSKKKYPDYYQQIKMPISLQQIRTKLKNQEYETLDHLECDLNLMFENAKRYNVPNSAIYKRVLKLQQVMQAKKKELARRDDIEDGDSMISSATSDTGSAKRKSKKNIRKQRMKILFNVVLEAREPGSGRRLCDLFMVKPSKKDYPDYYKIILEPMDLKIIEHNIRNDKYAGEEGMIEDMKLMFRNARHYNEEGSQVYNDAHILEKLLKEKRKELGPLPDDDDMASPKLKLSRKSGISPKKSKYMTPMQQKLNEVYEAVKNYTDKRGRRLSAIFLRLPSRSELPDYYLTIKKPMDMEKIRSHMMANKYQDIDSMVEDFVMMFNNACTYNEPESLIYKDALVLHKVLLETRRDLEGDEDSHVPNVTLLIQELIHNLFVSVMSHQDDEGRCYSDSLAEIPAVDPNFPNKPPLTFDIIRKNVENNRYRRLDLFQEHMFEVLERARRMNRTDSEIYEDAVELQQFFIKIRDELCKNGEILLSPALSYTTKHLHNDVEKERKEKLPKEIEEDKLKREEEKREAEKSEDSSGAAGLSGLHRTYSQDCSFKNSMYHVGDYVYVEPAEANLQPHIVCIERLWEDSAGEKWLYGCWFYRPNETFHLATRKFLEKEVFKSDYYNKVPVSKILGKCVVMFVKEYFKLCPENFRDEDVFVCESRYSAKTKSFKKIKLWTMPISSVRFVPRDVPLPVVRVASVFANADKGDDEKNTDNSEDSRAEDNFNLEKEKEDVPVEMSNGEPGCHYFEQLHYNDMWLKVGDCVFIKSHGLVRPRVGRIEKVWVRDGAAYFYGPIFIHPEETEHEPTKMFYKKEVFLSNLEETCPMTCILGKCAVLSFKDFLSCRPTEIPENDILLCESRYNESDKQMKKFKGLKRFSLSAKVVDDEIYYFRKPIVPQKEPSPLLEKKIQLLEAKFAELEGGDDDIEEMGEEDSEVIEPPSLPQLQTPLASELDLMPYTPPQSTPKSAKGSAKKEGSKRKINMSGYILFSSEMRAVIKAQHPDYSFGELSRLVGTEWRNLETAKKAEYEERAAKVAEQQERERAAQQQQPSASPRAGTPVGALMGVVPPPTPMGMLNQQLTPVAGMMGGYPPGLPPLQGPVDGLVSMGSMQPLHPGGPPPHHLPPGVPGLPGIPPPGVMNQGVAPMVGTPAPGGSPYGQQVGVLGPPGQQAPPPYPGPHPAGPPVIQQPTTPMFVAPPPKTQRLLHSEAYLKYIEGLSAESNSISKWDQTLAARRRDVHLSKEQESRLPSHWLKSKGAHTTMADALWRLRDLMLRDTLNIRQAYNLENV
# Chain of PB1(5) bromodomain (Q86U86 653-763 limits assumed): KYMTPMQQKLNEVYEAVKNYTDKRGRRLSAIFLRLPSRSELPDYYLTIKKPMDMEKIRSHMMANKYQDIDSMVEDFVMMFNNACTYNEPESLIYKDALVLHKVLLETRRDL
# Chain of GFP-SMARCA2 in U2OS (P51531 1-1572 isoform P51531-2): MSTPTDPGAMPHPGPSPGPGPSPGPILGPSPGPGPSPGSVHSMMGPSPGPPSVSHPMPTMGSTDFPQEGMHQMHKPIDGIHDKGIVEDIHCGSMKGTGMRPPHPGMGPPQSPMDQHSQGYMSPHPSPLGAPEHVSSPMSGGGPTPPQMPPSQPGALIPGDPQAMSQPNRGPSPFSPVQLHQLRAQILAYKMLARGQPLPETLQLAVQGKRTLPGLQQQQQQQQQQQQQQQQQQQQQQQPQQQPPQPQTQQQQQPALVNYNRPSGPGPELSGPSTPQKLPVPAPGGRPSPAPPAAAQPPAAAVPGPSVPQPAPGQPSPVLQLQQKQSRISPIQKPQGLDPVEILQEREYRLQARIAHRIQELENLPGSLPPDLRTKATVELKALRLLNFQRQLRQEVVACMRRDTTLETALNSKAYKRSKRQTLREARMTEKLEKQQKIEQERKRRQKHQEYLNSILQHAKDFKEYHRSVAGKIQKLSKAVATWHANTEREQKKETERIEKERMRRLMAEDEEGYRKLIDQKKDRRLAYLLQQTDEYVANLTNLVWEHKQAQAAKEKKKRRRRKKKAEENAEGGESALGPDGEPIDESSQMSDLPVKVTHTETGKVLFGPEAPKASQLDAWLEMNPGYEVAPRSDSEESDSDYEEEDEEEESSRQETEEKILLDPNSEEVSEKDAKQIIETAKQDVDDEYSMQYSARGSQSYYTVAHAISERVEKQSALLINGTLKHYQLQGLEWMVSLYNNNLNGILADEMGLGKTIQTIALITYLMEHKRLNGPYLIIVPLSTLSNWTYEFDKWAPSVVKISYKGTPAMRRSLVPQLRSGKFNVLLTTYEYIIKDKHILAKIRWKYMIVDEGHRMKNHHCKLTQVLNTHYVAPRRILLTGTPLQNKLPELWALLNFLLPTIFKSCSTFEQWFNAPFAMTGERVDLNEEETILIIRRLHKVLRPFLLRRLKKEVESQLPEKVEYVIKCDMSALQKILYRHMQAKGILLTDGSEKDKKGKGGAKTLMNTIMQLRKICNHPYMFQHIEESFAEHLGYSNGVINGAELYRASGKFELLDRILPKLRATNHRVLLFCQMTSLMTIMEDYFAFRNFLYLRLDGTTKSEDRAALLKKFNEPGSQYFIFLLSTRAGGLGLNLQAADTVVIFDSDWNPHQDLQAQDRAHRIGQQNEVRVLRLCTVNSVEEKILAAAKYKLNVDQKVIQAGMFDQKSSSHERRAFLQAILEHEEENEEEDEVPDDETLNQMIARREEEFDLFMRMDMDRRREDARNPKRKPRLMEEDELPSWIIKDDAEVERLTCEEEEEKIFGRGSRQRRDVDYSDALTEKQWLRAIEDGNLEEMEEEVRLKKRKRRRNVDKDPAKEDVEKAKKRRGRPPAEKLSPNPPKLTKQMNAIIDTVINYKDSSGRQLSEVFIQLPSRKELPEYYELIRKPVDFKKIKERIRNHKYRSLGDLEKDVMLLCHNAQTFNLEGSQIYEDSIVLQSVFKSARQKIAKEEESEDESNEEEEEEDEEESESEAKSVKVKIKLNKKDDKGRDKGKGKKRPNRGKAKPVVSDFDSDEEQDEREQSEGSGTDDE
structure (smiles),measurement,setting,value
"O=C(O)c1ccccc1O [Compound 1, salicylic acid]",fragment screen hit quality (DSF),PB1(5) bromodomain,"weak, but highly ligand efficient hit"
"O=C(/C=C/N1C[C@H]2C[C@@H]1CN2c1ccccn1)c1ccccc1O [Compound 16, (E)-1-(2-hydroxyphenyl)-3-((1R,4R)-5-(pyridin-2-yl)-2,5-diazabicyclo[2.2.1]heptan-2-yl)prop-2-en-1-one]",compound recovered,[1],Greater than 90%
same,cytotoxic effect (MTT cell viability),[2],did not have significant cytotoxic effect
same,effect on cell line proliferation,[3],did not show any effect
same,inhibition of adipogenesis,[4],Near complete inhibition
same,SMARCA4 in cell target engagement (FRAP),SMARCA4,confirmed
O=C(/C=C/N1[C@H]2CC[C@@H]1c1ncnc(NC3CC3)c1C2)c1ccccc1O [Compound 17],FRAP half-recovery time (t1/2) of GFP-SMARCA2,GFP-SMARCA2 in U2OS,accelerated FRAP half-recovery time (t1/2) significantly in a dose dependent manner
same,displacement of GFP-PB1 from chromatin (FRAP),GFP-PB1; 1 μM,able to displace PB1 from chromatin
same,"selectivity over non-family VIII bromodomains, BROMOscan",[5],not active
same,"selectivity over non-family VIII bromodomains, Tm shift panel",[6],not active
same,effect on cell line proliferation,[3],did not show any effect
same,SMARCA4 in cell target engagement (FRAP),SMARCA4,confirmed
same,binding to Family VIII bromodomains by ITC,Family VIII bromodomains,potent binder to most of the Family VIII bromodomains
C#CCNc1ccnc(N2C[C@H]3C[C@@H]2CN3/C=C/C(=O)c2cccc(OC)c2O)n1 [Compound 18],half-recovery time of GFP-PB1 (FRAP),GFP-PB1,no effect
